The species entered for data set [1] is Homo sapiens. The data set can be described thus: Ratio of human TLR7 activity to human TLR8 activity. An outline of the steps:
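TLR7/TLR8 ratio computed from fold NF-κB (SEAP reporter) activation in HEK293 cells stably expressing human TLR7 versus TLR8, compounds at 50 μg/mL, 18 h exposure; representative of three independent experiments.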

Data set [2] deals with Toll-like receptor 3 (Homo sapiens) (UniProt O15455). Description: Activation of human TLR3 expressed in HEK293 assessed as induction of NF-kappaB activity reporter gene assay. It counts as cell-based. In general terms: A reporter such as luciferase makes a cellular process visible.
The nature of data set [3]: Metabolic stability in human serum assessed as full length product remaining after 10 mins by HPLC. It counts as ADME, cell-free. As to conditions: read-out: Stability. In short, it runs like this:
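About 0.5 A260 units compound in 1% human serum in PBS, 37 °C; aliquot taken at 10 min, analysed by anion-exchange HPLC for percent intact full-length product.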

For data set [4], the target named is T1, Toll-like receptor 8 (Homo sapiens) (UniProt Q9NR97).
T1 sequence (whole entry): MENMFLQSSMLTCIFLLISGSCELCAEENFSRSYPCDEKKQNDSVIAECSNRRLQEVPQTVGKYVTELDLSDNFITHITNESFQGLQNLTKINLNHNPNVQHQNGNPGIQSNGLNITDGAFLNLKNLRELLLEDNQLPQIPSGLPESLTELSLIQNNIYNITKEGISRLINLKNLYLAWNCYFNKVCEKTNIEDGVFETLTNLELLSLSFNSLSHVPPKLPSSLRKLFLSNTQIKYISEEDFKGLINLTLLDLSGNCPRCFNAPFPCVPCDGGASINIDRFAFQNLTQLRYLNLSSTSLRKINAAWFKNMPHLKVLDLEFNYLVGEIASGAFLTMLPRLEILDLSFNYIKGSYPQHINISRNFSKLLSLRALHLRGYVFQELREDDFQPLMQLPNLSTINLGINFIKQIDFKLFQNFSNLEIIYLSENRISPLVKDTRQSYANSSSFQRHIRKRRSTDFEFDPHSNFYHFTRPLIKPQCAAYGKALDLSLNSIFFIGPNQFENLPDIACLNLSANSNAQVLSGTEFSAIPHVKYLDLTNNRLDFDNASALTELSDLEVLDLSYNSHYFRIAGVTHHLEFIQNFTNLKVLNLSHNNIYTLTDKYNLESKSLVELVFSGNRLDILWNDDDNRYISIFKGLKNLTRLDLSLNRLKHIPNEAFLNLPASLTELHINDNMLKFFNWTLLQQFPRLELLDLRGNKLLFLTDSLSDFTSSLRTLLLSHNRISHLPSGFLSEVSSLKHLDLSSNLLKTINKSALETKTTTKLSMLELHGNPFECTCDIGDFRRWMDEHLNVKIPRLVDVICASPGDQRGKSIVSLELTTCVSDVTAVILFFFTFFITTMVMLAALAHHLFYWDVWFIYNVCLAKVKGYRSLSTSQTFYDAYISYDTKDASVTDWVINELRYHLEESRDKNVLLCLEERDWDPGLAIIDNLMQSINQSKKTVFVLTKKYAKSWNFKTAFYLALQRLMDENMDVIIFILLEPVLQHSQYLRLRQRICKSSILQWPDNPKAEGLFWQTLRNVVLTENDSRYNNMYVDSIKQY
Description: Activation of human TLR8 expressed in HEK293XL assessed as fold induction of NF-kappaB activity at 50 ug/ml after 18 hrs by reporter gene assay relative to control. In short, it runs like this: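 HEK293 cells stably expressing human TLR7 or TLR8, transiently transfected with SEAP reporter plasmid; medium replaced, SIMRA compounds added, 18 h incubation. Supernatant SEAP measured by QuantiBlue; expressed as fold increase in NF-κB activity over PBS control. Tabulated data at 50 μg/mL, representative of three independent experiments.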

Data set [5] relates to PBMC. Description: Immunomodulatory activity in human PBMC assessed as induction of IFN-alpha at 100 ug/ml after 24 hrs.

Activity calls are given as the source filed them. The calls are words filed in the database; no cut-off is given here.

3 molecules from ChEMBL document CHEMBL1154352, “Toll-like receptor 7 selective synthetic oligoribonucleotide agonists: synthesis and structure-activity relationship studies” (J Med Chem, 2009) can be followed below.

Chain of Toll-like receptor 3 (Homo sapiens) (O15455 whole entry): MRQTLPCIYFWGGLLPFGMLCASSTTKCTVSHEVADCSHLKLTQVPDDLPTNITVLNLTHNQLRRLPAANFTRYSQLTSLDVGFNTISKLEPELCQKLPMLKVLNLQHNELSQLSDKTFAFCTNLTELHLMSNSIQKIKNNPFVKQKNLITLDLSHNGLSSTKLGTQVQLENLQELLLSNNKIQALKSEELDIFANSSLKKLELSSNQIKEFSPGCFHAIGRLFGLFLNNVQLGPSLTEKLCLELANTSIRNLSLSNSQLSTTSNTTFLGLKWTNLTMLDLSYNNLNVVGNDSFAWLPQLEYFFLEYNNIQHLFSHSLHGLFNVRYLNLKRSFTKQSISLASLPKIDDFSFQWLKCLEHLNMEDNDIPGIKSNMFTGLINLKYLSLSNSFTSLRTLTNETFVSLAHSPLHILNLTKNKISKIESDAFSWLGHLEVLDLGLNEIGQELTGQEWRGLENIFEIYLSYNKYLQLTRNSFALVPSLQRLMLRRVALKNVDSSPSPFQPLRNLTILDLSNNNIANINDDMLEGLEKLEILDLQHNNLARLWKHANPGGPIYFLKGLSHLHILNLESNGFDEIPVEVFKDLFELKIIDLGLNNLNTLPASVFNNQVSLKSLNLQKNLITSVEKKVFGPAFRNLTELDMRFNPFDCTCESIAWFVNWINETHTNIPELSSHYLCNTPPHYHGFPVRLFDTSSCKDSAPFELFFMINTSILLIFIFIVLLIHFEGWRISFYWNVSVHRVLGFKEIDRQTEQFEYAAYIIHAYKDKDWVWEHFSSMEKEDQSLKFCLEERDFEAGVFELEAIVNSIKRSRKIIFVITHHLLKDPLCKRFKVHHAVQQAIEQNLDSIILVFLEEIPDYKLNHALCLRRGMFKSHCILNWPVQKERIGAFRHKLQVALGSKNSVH

Consider `Nc1ccn([C@@H]2O[C@H](COP(=O)(S)O[C@H]3[C@@H](O)[C@H](n4cnc5c(N)ncnc54)O[C@@H]3COP(=O)(S)O[C@H]3[C@@H](O)[C@H](n4cnc5c(N)ncnc54)O[C@@H]3CO)[C@@H](OP(=O)(S)OC[C@H]3O[C@@H](n4ccc(=O)[nH]c4=O)[C@H](O)[C@@H]3OP(=O)(S)OC[C@H]3O[C@@H](n4ccc5c(=O)[nH]c(N)nc54)[C@H](O)[C@@H]3OP(=O)(S)OC[C@H]3O[C@@H](n4cnc5c(N)ncnc54)[C@H](O)[C@@H]3OP(=O)(S)OC[C@H]3O[C@@H](n4cnc5c(N)ncnc54)[C@H](O)[C@@H]3OP(=O)(S)OC[C@H]3O[C@@H](n4ccc5c(=O)[nH]c(N)nc54)[C@H](O)[C@@H]3OP(=O)(S)OC[C@H]3O[C@@H](n4ccc(N)nc4=O)[C@H](O)[C@@H]3OP(=O)(S)OC[C@H]3O[C@@H](n4ccc(=O)[nH]c4=O)[C@H](O)[C@@H]3OP(=O)(S)OC[C@H]3O[C@@H](n4ccc5c(=O)[nH]c(N)nc54)[C@H](O)[C@@H]3OP(=O)(S)OCC(O)COP(=O)(S)O[C@H]3[C@@H](O)[C@H](n4ccc5c(=O)[nH]c(N)nc54)O[C@@H]3COP(=O)(S)O[C@H]3[C@@H](O)[C@H](n4ccc(=O)[nH]c4=O)O[C@@H]3COP(=O)(S)O[C@H]3[C@@H](O)[C@H](n4ccc(N)nc4=O)O[C@@H]3COP(=O)(S)O[C@H]3[C@@H](O)[C@H](n4ccc5c(=O)[nH]c(N)nc54)O[C@@H]3COP(=O)(S)O[C@H]3[C@@H](O)[C@H](n4cnc5c(N)ncnc54)O[C@@H]3COP(=O)(S)O[C@H]3[C@@H](O)[C@H](n4cnc5c(N)ncnc54)O[C@@H]3COP(=O)(S)O[C@H]3[C@@H](O)[C@H](n4ccc5c(=O)[nH]c(N)nc54)O[C@@H]3COP(=O)(S)O[C@H]3[C@@H](O)[C@H](n4ccc(=O)[nH]c4=O)O[C@@H]3COP(=O)(S)O[C@H]3[C@@H](O)[C@H](n4ccc(N)nc4=O)O[C@@H]3COP(=O)(S)O[C@H]3[C@@H](O)[C@H](n4cnc5c(N)ncnc54)O[C@@H]3COP(=O)(S)O[C@H]3[C@@H](O)[C@H](n4cnc5c(N)ncnc54)O[C@@H]3CO)[C@H]2O)c(=O)n1` (stereo not given in full), for which the Ratio in data set [1] stood at 30.7. For the same molecule, the outcome in data set [2] was inactive. Further, the remaining at 10 min in data set [3] is 76%. Further, in data set [4], the fold change (FC) was determined as 0.6. Also, the IFN-alpha in data set [5] stood at 28.7 pg/mL.

Take `Nc1ccn([C@@H]2O[C@H](COP(=O)(S)O[C@H]3[C@@H](O)[C@H](n4cnc5c(N)ncnc54)O[C@@H]3COP(=O)(S)O[C@H]3[C@@H](O)[C@H](n4cnc5c(N)ncnc54)O[C@@H]3CO)[C@@H](OP(=O)(S)OC[C@H]3O[C@@H](n4ccc(=O)[nH]c4=O)[C@H](O)[C@@H]3OP(=O)(S)OC[C@H]3O[C@@H](n4ccc(=O)[nH]c4=O)[C@H](O)[C@@H]3OP(=O)(S)OC[C@H]3O[C@@H](n4ccc5c(=O)[nH]c(N)nc54)[C@H](O)[C@@H]3OP(=O)(S)OC[C@H]3O[C@@H](n4cnc5c(N)ncnc54)[C@H](O)[C@@H]3OP(=O)(S)OC[C@H]3O[C@@H](n4ccc5c(=O)[nH]c(N)nc54)[C@H](O)[C@@H]3OP(=O)(S)OC[C@H]3O[C@@H](n4ccc(N)nc4=O)[C@H](O)[C@@H]3OP(=O)(S)OC[C@H]3O[C@@H](n4ccc(=O)[nH]c4=O)[C@H](O)[C@@H]3OP(=O)(S)OC[C@H]3O[C@@H](n4ccc(=O)[nH]c4=O)[C@H](O)[C@@H]3OP(=O)(S)OCC(O)COP(=O)(S)O[C@H]3[C@@H](O)[C@H](n4ccc(=O)[nH]c4=O)O[C@@H]3COP(=O)(S)O[C@H]3[C@@H](O)[C@H](n4ccc(=O)[nH]c4=O)O[C@@H]3COP(=O)(S)O[C@H]3[C@@H](O)[C@H](n4ccc(N)nc4=O)O[C@@H]3COP(=O)(S)O[C@H]3[C@@H](O)[C@H](n4ccc5c(=O)[nH]c(N)nc54)O[C@@H]3COP(=O)(S)O[C@H]3[C@@H](O)[C@H](n4cnc5c(N)ncnc54)O[C@@H]3COP(=O)(S)O[C@H]3[C@@H](O)[C@H](n4ccc5c(=O)[nH]c(N)nc54)O[C@@H]3COP(=O)(S)O[C@H]3[C@@H](O)[C@H](n4ccc(=O)[nH]c4=O)O[C@@H]3COP(=O)(S)O[C@H]3[C@@H](O)[C@H](n4ccc(=O)[nH]c4=O)O[C@@H]3COP(=O)(S)O[C@H]3[C@@H](O)[C@H](n4ccc(N)nc4=O)O[C@@H]3COP(=O)(S)O[C@H]3[C@@H](O)[C@H](n4cnc5c(N)ncnc54)O[C@@H]3COP(=O)(S)O[C@H]3[C@@H](O)[C@H](n4cnc5c(N)ncnc54)O[C@@H]3CO)[C@H]2O)c(=O)n1` (stereo not given in full): the Ratio in data set [1] was 20.1. Also, in data set [2], the outcome was inactive. Moreover, the remaining at 10 min in data set [3] amounted to 82%. The fold change (FC) in data set [4] came out at 1. In addition, the IFN-alpha in data set [5] worked out at 106 pg/mL.

With `Nc1ccn([C@@H]2O[C@H](COP(=O)(S)O[C@H]3[C@@H](O)[C@H](n4ccc5c(=O)[nH]c(N)nc54)O[C@@H]3CO[C@H]3[C@@H](O)[C@H](n4cnc5c(N)ncnc54)O[C@@H]3COP(=O)(S)O[C@H]3[C@@H](O)[C@H](n4ccc5c(=O)[nH]c(N)nc54)O[C@@H]3COP(=O)(S)O[C@H]3[C@@H](O)[C@H](n4ccc(=O)[nH]c4=O)O[C@@H]3COP(=O)(S)O[C@H]3[C@@H](O)[C@H](n4ccc(N)nc4=O)O[C@@H]3COP(=O)(S)O[C@H]3[C@@H](O)[C@H](n4ccc5c(=O)[nH]c(N)nc54)O[C@@H]3COP(=O)(S)O[C@H]3[C@@H](O)[C@H](n4ccc(=O)[nH]c4=O)O[C@@H]3COP(=O)(S)O[C@H]3[C@@H](O)[C@H](n4ccc(=O)[nH]c4=O)O[C@@H]3CO)[C@@H](OP(=O)(S)OC[C@H]3O[C@@H](n4ccc(=O)[nH]c4=O)[C@H](O)[C@@H]3OP(=O)(S)OC[C@H]3O[C@@H](n4ccc(=O)[nH]c4=O)[C@H](O)[C@@H]3OP(=O)(S)OCC(O)COP(=O)(S)O[C@H]3[C@@H](O)[C@H](n4ccc(=O)[nH]c4=O)O[C@@H]3COP(=O)(S)O[C@H]3[C@@H](O)[C@H](n4ccc(=O)[nH]c4=O)O[C@@H]3COP(=O)(S)O[C@H]3[C@@H](O)[C@H](n4ccc(N)nc4=O)O[C@@H]3COP(=O)(S)O[C@H]3[C@@H](O)[C@H](n4ccc5c(=O)[nH]c(N)nc54)O[C@@H]3CO[C@H]3[C@@H](O)[C@H](n4cnc5c(N)ncnc54)O[C@@H]3COP(=O)(S)O[C@H]3[C@@H](O)[C@H](n4ccc5c(=O)[nH]c(N)nc54)O[C@@H]3COP(=O)(S)O[C@H]3[C@@H](O)[C@H](n4ccc(=O)[nH]c4=O)O[C@@H]3COP(=O)(S)O[C@H]3[C@@H](O)[C@H](n4ccc(N)nc4=O)O[C@@H]3COP(=O)(S)O[C@H]3[C@@H](O)[C@H](n4ccc5c(=O)[nH]c(N)nc54)O[C@@H]3COP(=O)(S)O[C@H]3[C@@H](O)[C@H](n4ccc(=O)[nH]c4=O)O[C@@H]3COP(=O)(S)O[C@H]3[C@@H](O)[C@H](n4ccc(=O)[nH]c4=O)O[C@@H]3CO)[C@H]2O)c(=O)n1` (stereo not given in full), the Ratio in data set [1] was determined as 66.8. Further, the outcome in data set [2] was inactive. The remaining at 10 min in data set [3] worked out at 83%. Besides, the fold change (FC) in data set [4] was found to be 0.4. In data set [5], the IFN-alpha came to 145 pg/mL.
